Source: ChEMBL document CHEMBL1128644, “(+/-)-(N-alkylamino)benzazepine analogs: novel dopamine D1 receptor antagonists” (J Med Chem, 1995)
pKi: −log10 of the molar value.

Legend:
D(1A) dopamine receptor = D(1A) dopamine receptor (Rattus norvegicus, UniProt P18901)
D(2) dopamine receptor = D(2) dopamine receptor (Rattus norvegicus, UniProt P61169); assay: Binding affinity against Dopamine receptor D2 from rat striatal membranes, using [3H]sulpiride as radioligand.
How it was run: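 Rat (male Sprague–Dawley, 200–250 g) caudate putamen membranes, freshly prepared in 50 mM Tris pH 7.4 and washed by centrifugation. Incubation with 3 nM [³H]sulpiride (final) for 30 min at 37 °C, in triplicate. Nonspecific binding defined with 10 μM sulpiride. Filtration, scintillation counting, Ki by LIGAND; at least three determinations.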

Chain of D(2) dopamine receptor (P61169 whole entry): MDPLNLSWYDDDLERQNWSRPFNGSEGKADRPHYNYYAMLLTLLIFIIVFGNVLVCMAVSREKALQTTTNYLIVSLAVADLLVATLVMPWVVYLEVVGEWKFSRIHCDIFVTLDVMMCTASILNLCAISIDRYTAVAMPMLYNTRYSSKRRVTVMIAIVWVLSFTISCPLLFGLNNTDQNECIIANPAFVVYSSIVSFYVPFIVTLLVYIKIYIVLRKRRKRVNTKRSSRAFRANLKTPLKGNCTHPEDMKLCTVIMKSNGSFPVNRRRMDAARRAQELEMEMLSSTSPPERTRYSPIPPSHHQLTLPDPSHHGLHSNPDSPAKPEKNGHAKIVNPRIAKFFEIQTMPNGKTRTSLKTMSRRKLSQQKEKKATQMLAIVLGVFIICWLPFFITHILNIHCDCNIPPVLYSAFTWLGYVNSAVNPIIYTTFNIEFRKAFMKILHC
Chain of D(1A) dopamine receptor (P18901 whole entry): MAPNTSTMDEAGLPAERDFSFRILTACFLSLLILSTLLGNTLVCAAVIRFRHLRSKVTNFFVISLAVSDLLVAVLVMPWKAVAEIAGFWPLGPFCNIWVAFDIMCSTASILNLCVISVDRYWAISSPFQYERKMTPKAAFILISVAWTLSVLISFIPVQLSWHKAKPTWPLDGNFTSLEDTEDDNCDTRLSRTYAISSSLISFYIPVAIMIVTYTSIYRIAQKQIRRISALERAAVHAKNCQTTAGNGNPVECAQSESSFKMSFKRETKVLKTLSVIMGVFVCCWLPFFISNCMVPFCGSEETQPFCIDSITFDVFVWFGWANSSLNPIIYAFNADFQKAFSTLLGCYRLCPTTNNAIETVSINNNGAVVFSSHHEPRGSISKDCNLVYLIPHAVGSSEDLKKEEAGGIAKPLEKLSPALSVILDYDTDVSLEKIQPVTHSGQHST

Row | SMILES | pKi (D(1A) dopamine receptor) | pKi (D(2) dopamine receptor)
1 | CN(C)CCCCN1CCc2cc(Br)c(O)cc2C(c2ccccc2)C1 (centres undefined) | 5.83 | < 5.00
2 | BC#N.CN(C)CCCCCCN1CCc2cc(Cl)c(O)cc2C(c2ccccc2)C1 (centres undefined) | 6.85 | 
3 | COc1cc2c(cc1Cl)CCN(CCCCN(C)C)CC2c1ccccc1 (centres undefined) | < 5.00 | 5.04
4 | NCCCCCCN1CCc2cc(Cl)c(O)cc2C(c2ccccc2)C1 (centres undefined) | 6.49 | 5.60
5 | COc1cc2c(cc1OC)C(c1ccccc1)CN(CCCCN(C)C)CC2 (centres undefined) | < 5.00 | < 5.00
6 | COc1cc2c(cc1Br)CCN(CCCCN(C)C)CC2c1ccccc1 (centres undefined) | < 5.00 | 5.60
7 | CCCCN1CCc2cc(Cl)c(O)cc2C(c2ccccc2)C1 (centres undefined) | 6.20 | 5.63
8 | CN(C)CCCCN1CCc2cc(Cl)c(O)cc2C(c2ccccc2)C1 (centres undefined) | 6.09 | 5.38
9 | O=CNCCCCCCN1CCc2cc(Cl)c(O)cc2C(c2ccccc2)C1 (centres undefined) | 6.26 | 5.69
10 | CN(C)CCCCN1CCc2cc(O)c(O)cc2C(c2ccccc2)C1 (centres undefined) | 5.32 | < 5.00
11 | CNCCCCN1CCc2cc(Cl)c(O)cc2C(c2ccccc2)C1 (centres undefined) | 6.97 | < 5.00
12 | CNCCCCCCN1CCc2cc(Cl)c(O)cc2C(c2ccccc2)C1 (centres undefined) | 7.12 | 5.45
13 | NCCCCN1CCc2cc(Cl)c(O)cc2C(c2ccccc2)C1 (centres undefined) | 7.12 | 5.37
14 | CN(C)CCCCCCN1CCc2cc(Cl)c(O)cc2C(c2ccccc2)C1 (centres undefined) | 7.31 | 5.46
15 | NCCCC(=O)N1CCc2cc(Cl)c(O)cc2C(c2ccccc2)C1 (centres undefined) | 6.22 | 5.13
